Measured values: ChEMBL document CHEMBL4261608, “Design, synthesis and anti-mycobacterial activity evaluation of benzofuran-isatin hybrids” (Eur J Med Chem, 2018)
≈ marks a conversion by molar mass, not a printed value.

Tests used:
[1] = Tmax in ICR mouse at 25 mg/kg, po administered as single dose; format: ADME, organism-based; conditions: in vivo
In short: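 SPF female ICR mice (20-25 g), 3 per group, given a single oral dose of 25 mg/kg as a suspension in 0.5% CMC. Blood drawn from the jugular vein at 0.25, 0.5, 1, 2, 4, 6, 8 and 24 h post-dose. AUC(0-inf), t1/2, Cmax and Tmax derived directly from the concentration-time data.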

[2] = tested on: Mycobacterium tuberculosis; experiment: Antimycobacterial activity against Mycobacterium tuberculosis H37Rv incubated for 7 days by rapid direct susceptibility test; format: functional; conditions: 168 h
In short: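 Two-fold dilutions of compound mixed with MTB suspension holding 4×10^-3 mg cells (H37Rv, or MDR strain resistant to ethambutol, INH and RIF) in 48-well plates. Incubation at 37 °C in a wet box. Cells in each well observed by continuous visual high-magnification system, re-read 7 days later. MIC taken as lowest concentration inhibiting visible growth.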

[3] = Cytotoxicity against African green monkey Vero cells after 72 hrs by MTT assay; format: cell-based; conditions: chlorocebus sabaeus
[4] = Selectivity index, ratio of CC50 for African green monkey Vero cells to MIC for Mycobacterium tuberculosis H37Rv; format: toxicity; conditions: read-out: Selectivity Index
In short: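 SI calculated as CC50/MIC against H37Rv. Viability read by MTT, CC50 by Bliss analysis. MIC comes from the 7-day visual broth test.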

Compound: CCOC(=O)c1c(-c2ccc(OC)cc2)oc2ccc(OCc3cn(CCN4C(=O)/C(=N/NC(N)=S)c5cc(OC)ccc54)nn3)cc12
- Tmax [1]: 1.24 h

Compound: CCOC(=O)c1c(-c2ccc(O)cc2)oc2ccc(O)c(CN3CCCCC3)c12
- Tmax [1]: 3.46 h

Compound: NNC(=O)c1ccncc1 [ISONIAZID]
- MIC [2]: 0.06 µg/mL (≈ 0.438 µM)
- CC50 at 72 h [3]: 256 µM
- selectivity ratio [4]: 4096

Compound: CO[C@H]1/C=C/O[C@@]2(C)Oc3c(C)c(O)c4c(O)c(c(/C=N/N5CCN(C)CC5)c(O)c4c3C2=O)NC(=O)/C(C)=C\C=C\[C@H](C)[C@H](O)[C@@H](C)[C@@H](O)[C@@H](C)[C@H](OC(C)=O)[C@@H]1C [RIFAMPIN]
- CC50 at 72 h [3]: 512 µM
- selectivity ratio [4]: 1024
